Most compounds without a hit are left out; they make up all but 0.85% or so of the library.
TRPML3 ag: human TRPML3 channel agonists, primary screen, cell-based, HEK293 TRPML3-YFP, Fluo-8 calcium fluorescence, 3 µM | Mucolipin-3 (Homo sapiens), Q8TDD5 | 100% = the carbachol control signal | activation, % at 3 µM | actives 0.29% (n = 220,000);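 active means activation above its plate's cutoff, the mean activation of the plate's test wells plus 3 SD, cut at about 12% in these data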;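 further: 0% = DMSO only wells and 100% = carbachol wells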
Target sequence (Q8TDD5 whole entry, looked up): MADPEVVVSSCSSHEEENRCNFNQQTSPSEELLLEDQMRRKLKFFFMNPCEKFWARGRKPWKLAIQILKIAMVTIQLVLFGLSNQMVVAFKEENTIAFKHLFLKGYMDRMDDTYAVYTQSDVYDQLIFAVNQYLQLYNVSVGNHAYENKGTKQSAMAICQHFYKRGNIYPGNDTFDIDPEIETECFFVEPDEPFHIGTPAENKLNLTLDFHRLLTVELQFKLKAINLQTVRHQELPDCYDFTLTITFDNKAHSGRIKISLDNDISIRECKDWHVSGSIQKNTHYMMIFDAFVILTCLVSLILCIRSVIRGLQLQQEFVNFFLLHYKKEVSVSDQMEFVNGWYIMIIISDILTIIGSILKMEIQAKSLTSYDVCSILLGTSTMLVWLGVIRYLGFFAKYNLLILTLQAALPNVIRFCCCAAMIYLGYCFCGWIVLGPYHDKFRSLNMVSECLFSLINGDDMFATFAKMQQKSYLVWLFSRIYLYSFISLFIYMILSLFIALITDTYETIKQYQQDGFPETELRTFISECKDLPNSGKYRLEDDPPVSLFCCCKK
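Material: HEK293 cells stably carrying human TRPML3-YFP; compound dosing: single dose, 3 µM final nominal compound, 0.3% DMSO final; incubation: 1-h 37 °C dye load, 5-s basal, 120-s post-compound reads; technique: Fluo-8 intracellular calcium fluorescence, excitation 470-495 nm, emission 515-575 nm; read-out basis: percent activation from peak-to-basal fluorescence ratio, scaled between DMSO and carbachol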
CRFBP-R2 agonist: agonists of CRF-BP/CRF-R2 complex, primary screen, cell-based, HEK293, calcium dye fluorescence, uHTS; calcium dye fluorescence (FLIPR); percent of saturating CRF peptide response; activation, % at 13.2 µM; actives 0.46% (n = 350,000); AID 588473, 2011;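 active means activation of at least 50%, plus an integration ratio under a set limit after plate pattern correction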;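 further: plate controls were neutral control wells without compound for no effect and CRF at EC100 for full effect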
TRPN1 ag: zebrafish TRPN1 channel agonists, primary screen, cell-based, HEK293, calcium fluorescence; transient receptor potential cation channel N1 (TRPN1/NompC), Danio rerio; HEK293 zebrafish TRPN1-YFP, Fluo-8 calcium fluorescence; 100% = response to 87 µM carbachol; activation, % at 3 µM; actives 0.18% (n = 220,000); AID 1424, 2008;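 active means activation above its plate's cutoff, the mean activation of test wells on that plate plus 3 SD, cut at about 19% in these data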;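 further: 0% = DMSO alone and 100% = 87 µM carbachol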
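Assay system: Zebrafish TRPN1-YFP in HEK293 cells | Incubation: Dye loading 1 h at 37 °C, then 30 min room temperature | Measured by: Kinetic Fluo-8 fluorescence, ex 470-495, em 515-575 nm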
OXTR ag: human OXTR agonists, primary screen, fluorescence, CHO-OTR cells, Fluo-8 calcium; Oxytocin receptor (Homo sapiens), P30559; Fluo-8 calcium fluorescence; normalized: DMSO 0%, oxytocin 100%; activation, % at 3 µM; actives 0.32% (n = 320,000);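 active means activation above the mean of all tested compounds plus 3 SD, cutoff set per screening run, cut at about 20% in these data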;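 further: peak over basal fluorescence ratio from a 100 s FLIPR kinetic read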
OXTR potentiate: human OXTR potentiators, primary screen, fluorescence, CHO-OTR cells, Fluo-8 calcium; Fluo-8 calcium fluorescence, potentiator mode; 0% = oxytocin EC15, 100% = EC100; activation, % at 3 µM; actives 0.061% (n = 320,000); AID 2445, 2010;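 active means activation above that plate's cutoff, the mean activation of tested compounds plus 3 SD, cut at about 6.6% in these data, passing the limit was not always enough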;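 further: 100% uses oxytocin at 75 nM as the full agonist control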
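Material: CHO-OTR cells, human receptor; compound dosing: single dose, 3.0 µM nominal final compound concentration; schedule: 6 min compound pre-incubation at room temperature, 100 s kinetic read; measured by: kinetic Fluo-8 calcium fluorescence; read-out basis: % activation vs EC15 and EC100 oxytocin; controls: EC15 oxytocin alone as 0%, 75 nM oxytocin as 100%; replicates: singlicate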
V1aR counter: agonists of human V1a receptor, primary screen, counter-screen for OXTR agonist project, fluorescence, CHO-V1R cells; Vasopressin V1a receptor (Homo sapiens), P37288; Fluo-8 calcium fluorescence, agonist mode; 0% DMSO, 100% 3 nM vasopressin; activation, % at 3 µM; actives 0.25% (n = 320,000); AID 2797, 2010;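 active means activation above the mean activation of all tested compounds plus 3 SD, per screening run, cut at about 20% in these data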;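 further: signal is peak over basal fluorescence ratio across a 100 second FLIPR read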
TRPN1 ag 2: zebrafish TRPN1 channel agonists, counter-screen for TRPML3 agonist project, cell-based, HEK293 TRPN1-YFP, Fluo-8 calcium | shares compounds with TRPML3 ag | Fluo-8 calcium fluorescence; scaled: carbachol wells 100%, DMSO wells 0% | activation, % at 3 µM | actives 10% (n = 310);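 active means mean activation over replicates above a set limit taken from the earlier TRPN1 channel primary screen, cut at about 19% in these data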;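 further: 100% = carbachol and 0% = 0.3% DMSO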
TRPML3 ag conf: human TRPML3 channel agonists, confirmation, cell-based, HEK293 TRPML3-YFP, Fluo-8 calcium, triplicate. shares compounds with TRPML3 ag. Fluo-8 calcium fluorescence; 100% set by carbachol, 0% by DMSO. activation, % at 3 µM. actives 80% (n = 310). AID 1526, 2009;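 active means activation above a set limit derived from the earlier primary screen, cut at about 12% in these data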
Active calls of the source: *; . = not tested or not shown.

SMILES	TRPML3 ag	CRFBP-R2 agonist	TRPN1 ag	OXTR ag	OXTR potentiate	V1aR counter	TRPN1 ag 2	TRPML3 ag conf
O=C(c1ccccc1F)N(NC(=O)C(O)(c1ccccc1)c1ccccc1)c1ccccc1	18*	-2	-3	-2	-8	-1	-2	30*
CC[n+]1c(/C=C/Nc2ccccc2)oc2ccc(OC)cc21	1	0	0	2	2	1	.	.
Cc1occc1C(=O)NNC(=O)COc1ccc(Br)cc1Br	0	-2	-1	-1	-3	-1	.	.
O=S(=O)(NC1CCCCCC1)c1cccc2cccnc12	33*	0	-1	-2	-3	-2	0	56*
CN(c1ccccc1)S(=O)(=O)c1cccc(Cl)c1Cl	53*	-4	-2	0	-3	-1	-4	40*
CN(C)S(=O)(=O)c1cc([N+](=O)[O-])ccc1N1CCCCCC1	16*	-1	-1	-1	-12	-1	1	14*
O=C(Nc1ccn(-c2ccccc2)n1)c1ccc(S(=O)(=O)N2CCCCCC2)cc1	53*	2	3	0	-7	2	6	61*
Cc1ccc(Oc2ccc(Cl)cc2N)cc1	16*	-4	12	-3	2	-1	-2	-2
O=C(CSc1nc2c(cnn2-c2cccc(Cl)c2)c(=O)[nH]1)NCCC1=CCCCC1	.	0	.	1	4	0	.	.
O=C(C1CCN(S(=O)(=O)N2CCOCC2)CC1)N1CCOCC1	16*	-1	1	0	1	1	0	1
CN(CC(=O)Nc1ccc(Cl)c(C(F)(F)F)c1)C(=O)/C=C/c1cccs1	.	-1	.	2	-10	7	.	.
CCCCN(C(=O)c1c(-c2ccccc2)noc1C)c1c(N)n(CCC)c(=O)[nH]c1=O	.	0	.	1	-2	1	.	.
Cc1ccc(S(=O)(=O)N2CC3CCCC2C3)cc1 (configuration not stated)	33*	-1	1	-3	2	0	0	39*
Cc1ccc(S(=O)(=O)Nc2cc(C(F)(F)F)ccc2N2CCOCC2)c(C)c1	48*	30	6	-1	-8	0	10	102*
Cc1ccc(C(=O)NNC(=S)NC(=O)c2ccco2)cc1	28*	97*	18	45*	-15	64*	39*	36*
COc1cc(/C=C2\SC(=S)N(Nc3ncc(C(F)(F)F)cc3Cl)C2=O)ccc1O	13*	115*	15	24*	-15	39*	29*	15*
COc1ccc(NC(=O)c2cc([N+](=O)[O-])ccc2O)cc1	15*	37	17	12	-16	7	26*	11
Cc1ccc(CNC(=O)Cn2nnc(C(=O)Nc3cccc(C)c3C)c2N)cc1	.	1	.	2	-6	2	.	.
CCOc1c(Nc2ccccc2O)c(=O)c1=O	1	-1	2	0	-2	2	.	.

Screening data (PubChem)
